The text below walks through data of ChEMBL document CHEMBL1133680, “Benzo[c]quinolizin-3-ones: a novel class of potent and selective nonsteroidal inhibitors of human steroid 5alpha-reductase 1” (J Med Chem, 2000).

SMILES strings stand for the structures.

In test [1] the target is T1, 3-oxo-5-alpha-steroid 4-dehydrogenase 1 (Homo sapiens, UniProt P18405).
T1 sequence (P18405 whole entry): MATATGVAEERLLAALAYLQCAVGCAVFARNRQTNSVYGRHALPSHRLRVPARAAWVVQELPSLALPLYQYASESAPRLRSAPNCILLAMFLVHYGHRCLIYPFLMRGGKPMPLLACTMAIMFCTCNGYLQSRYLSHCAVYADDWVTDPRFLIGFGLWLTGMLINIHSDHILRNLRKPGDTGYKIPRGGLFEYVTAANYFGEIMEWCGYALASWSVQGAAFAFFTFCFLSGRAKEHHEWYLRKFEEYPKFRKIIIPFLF
Nature of the test: Inhibition of recombinant steroid 5-alpha-reductase type I expressed in CHO cells. Format: cell-based.

Test [2] deals with T1, 3-oxo-5-alpha-steroid 4-dehydrogenase 1. Nature of the test: Inhibition of recombinant Steroid 5-alpha-reductase type I expressed in CHO cells. Format: cell-based.
Test [3] shares this target. Nature of the test: Inhibition constant against recombinant Steroid 5-alpha-reductase type I expressed in CHO cells. Format: cell-based.
For test [4], the target named is T2, 3-oxo-5-alpha-steroid 4-dehydrogenase 2 (Homo sapiens) (UniProt P31213).
T2 sequence (whole entry): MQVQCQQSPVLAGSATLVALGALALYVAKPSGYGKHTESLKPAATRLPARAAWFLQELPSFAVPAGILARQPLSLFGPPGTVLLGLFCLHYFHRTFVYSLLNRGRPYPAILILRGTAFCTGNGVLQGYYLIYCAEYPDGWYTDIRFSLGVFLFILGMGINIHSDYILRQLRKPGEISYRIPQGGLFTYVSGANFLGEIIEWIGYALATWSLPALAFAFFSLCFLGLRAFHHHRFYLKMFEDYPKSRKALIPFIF
Nature of the test: Inhibitory activity against steroid 5-alpha-reductase type 2 in human prostate homogenates at 10 uM. Format: tissue-based. Conditions: Prostate gland. In short, it runs like this:
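Native 5αR-2 assayed in total human prostate homogenate with 50 nM testosterone, a level below the 5αR-1 Km so only type 2 is active. Percent inhibition was measured at 10 µM inhibitor.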

For test [5], the target named is T1, 3-oxo-5-alpha-steroid 4-dehydrogenase 1. Nature of the test: Inhibitory activity against Steroid 5-alpha-reductase type I in human scalp homogenates. Format: tissue-based. In short, it runs like this: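 Native 5αR-1 assayed in total human scalp homogenate with testosterone at micromolar level. 10 nM finasteride was included to suppress the co-active 5αR-2, and the value is reported as IC50.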

For test [6] the target is unchanged. Nature of the test: Inhibitory activity against recombinant Steroid 5-alpha-reductase type I expressed in CHO cells. Format: cell-based.
In test [7] the target is T3, 3-oxo-5-alpha-steroid 4-dehydrogenase 2 (Homo sapiens, UniProt P31213).
T3 sequence (P31213 whole entry): T2 sequence (whole entry)
Nature of the test: Inhibitory activity against steroid 5-alpha-reductase type 2 in human prostate homogenates. Format: tissue-based, Prostate gland. Summed up:
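Native 5αR-2 in total human prostate homogenate, with 50 nM testosterone so that only type 2 is active (Km 0.2 µM vs 1.7 µM for type 1). Inhibition measured at 10 µM or as IC50. Finasteride and LY191704 used as selectivity controls.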

Consider `C[C@H]1Cc2cc(Cl)ccc2N2C=CC(=O)CC12` (some centres not stated), for which the concentration for half-maximal inhibition (IC50) in test [1] amounted to 9100 nM. For the compound `Cc1ccc2c(c1)CCC1C(C)C(=O)C=CN21` (configuration not stated), the half-inhibitory concentration (IC50) in test [2] came to 312 nM.

Consider `C[C@@H]1CC2CC(=O)C=CN2c2ccc(Cl)cc21` (some centres not stated), for which the concentration for half-maximal inhibition (IC50) in test [1] was found to be 188 nM. On to `CC1=C2CC(C)c3cc(C)ccc3N2CCC1=O` (configuration not stated), for which, in test [2], the IC50 stood at 15.8 nM.

For `Cc1ccc2c(c1)C(C)CC1=CC(=O)CCN12` (configuration not stated), the IC50 in test [2] was found to be 14.3 nM. For the compound `CC1C(=O)C=CN2c3ccc(Cl)cc3CCC12` (configuration not stated), the IC50 in test [1] stood at 141 nM. With `Cc1ccc2c(c1)CCC1=CC(=O)CCN12`, in test [1], the IC50 came to 376 nM.

Turning to `Cc1ccc2c(c1)CCC1[C@H](C)C(=O)C=CN21` (some centres not stated), in test [1], the IC50 turned out to be 137 nM.

Turning to `O=C1C=CN2c3ccc(Cl)cc3CCC2C1` (configuration not stated), the IC50 in test [1] came out at 459 nM.

`CC1=C2CCc3cc(Cl)ccc3N2CCC1=O`: the values for the IC50 in test [1] and in test [5] were 7.6 nM and 41 nM, respectively. The inhibition constant Ki in test [3] amounted to 2.7 nM. The compound also yielded an inhibition in test [4] of 20%. In the case of `CC1=C2C(C)Cc3cc(Cl)ccc3N2CCC1=O` (configuration not stated), the IC50 in test [2] stood at 15.6 nM. On to `CC1Cc2cc(Cl)ccc2-n2ccc(=O)cc21` (configuration not stated), for which, in test [2], the IC50 was 1880 nM.

`CC1CC2=CC(=O)CCN2c2ccc(Cl)cc21` (configuration not stated): in test [2], the half-inhibitory concentration (IC50) turned out to be 14.4 nM. Take `CN1C(=O)CC[C@@H]2c3ccc(Cl)cc3CC[C@H]21` [BEXLOSTERIDE]: the inhibition in test [4] was determined as 19%. In test [5], this compound yielded an IC50 of 2.3 nM. Regarding `CC1CC(=O)C=C2CCc3cc(Cl)ccc3N21` (configuration not stated), the 50% inhibitory concentration (IC50) in test [2] worked out at 204 nM. Turning to `CC1=C2CC(C)c3cc(Cl)ccc3N2CCC1=O` (configuration not stated), the half-inhibitory concentration (IC50) in test [2] stood at 8.5 nM. Take `Cc1ccc2c(c1)CCC1CC(=O)C=CN21` (configuration not stated): the IC50 in test [1] came out at 176 nM. Consider `CC1=C2CCc3cc(C)ccc3N2CCC1=O`, for which the values for the IC50 in test [1] and in test [5] were 20 nM and 41 nM, respectively. The Ki in test [3] was determined as 5.8 nM. The inhibition in test [4] turned out to be 20%.

On to `CC1=C2CCc3ccccc3N2CCC1=O`, for which the IC50 in test [1] is 185 nM. On the same count and under the same terms, the figure for `C[C@@H]1C(=O)C=CN2c3ccccc3CCC12` (some centres not stated) is 2700 nM. Regarding `CC(C)(C)NC(=O)[C@H]1CC[C@H]2[C@@H]3CC[C@H]4NC(=O)C=C[C@]4(C)[C@H]3CC[C@]12C` [FINASTERIDE], the Ki in test [6] stood at 366 nM. Further, half-maximal inhibition in test [7] (IC50) was put at 2.2 nM. Turning to `CC1Cc2cc(Cl)ccc2N2CCC(=O)C=C12` (configuration not stated), in test [1], the 50% inhibitory concentration (IC50) came to 346 nM. For `Cc1c2n(ccc1=O)-c1ccccc1CC2`, the IC50 in test [2] was determined as 1400 nM. For `CC1C(=O)C=CN2c3ccccc3CCC12` (configuration not stated), the IC50 in test [2] came to 4300 nM.
